Most compounds without a hit are left out; they make up all but 2.2% or so of the library.
APP 5'UTR act: activates APP 5'UTR luciferase reporter. SH-SY5Y APP 5'UTR luciferase reporter, luminescence; zero percent = DMSO vehicle wells. activation, % at 2 µM. 1% of 190,000 active;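 active = activation above a set limit, based on mean plus 3 SD of controls, cut at about 140% in these data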
NF-kB expr up: compounds increasing NF-kB expression in human neuronal cells; NF-kB reporter expression; hits give high values; fold change at 12.5 µM; 1.6% of 190,000 active; in the data active = fold change above about 3.3
FLuc stim CS: firefly luciferase counter-screen for stimulation assays; P08659; ATPlite luciferase biochemical, luminescence, 10 min; 0 = ATP-free wells, 1 = DMSO control; activation factor at 10 µM; 200,000 tested, under 10 active;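 active = luciferase activation factor, scaled between plate controls, of at least 2 with compound at 10 µM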
Target sequence (P08659 whole entry, looked up): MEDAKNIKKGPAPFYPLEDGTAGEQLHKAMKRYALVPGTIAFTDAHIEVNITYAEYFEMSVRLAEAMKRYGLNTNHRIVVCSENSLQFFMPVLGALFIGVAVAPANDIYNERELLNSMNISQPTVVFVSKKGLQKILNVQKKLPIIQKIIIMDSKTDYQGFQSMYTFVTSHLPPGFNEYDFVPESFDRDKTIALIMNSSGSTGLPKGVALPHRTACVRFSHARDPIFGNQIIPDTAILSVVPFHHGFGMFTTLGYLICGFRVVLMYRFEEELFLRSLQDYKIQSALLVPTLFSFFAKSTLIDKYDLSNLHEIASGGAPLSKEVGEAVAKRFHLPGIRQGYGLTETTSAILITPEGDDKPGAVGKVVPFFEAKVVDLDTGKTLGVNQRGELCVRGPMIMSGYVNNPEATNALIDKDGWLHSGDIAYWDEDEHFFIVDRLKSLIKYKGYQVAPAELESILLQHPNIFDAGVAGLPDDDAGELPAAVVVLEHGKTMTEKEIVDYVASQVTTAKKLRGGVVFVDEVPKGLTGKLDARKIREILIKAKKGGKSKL
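System: luciferase plus luciferin reagent, cell-free; medium: PBS as buffer for the ATP substrate; dosing: test compounds dosed from 2 mM stocks in 100% DMSO; timing: 10 min post-reagent at room temperature; measured by: luminescence measurement of luciferase light output; evaluation: luciferase activation, seen as luminescence increase over controls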
FLuc inh counter: inhibits firefly luciferase, flagging false hits in luciferase inhibition screens; ATPLite firefly luciferase biochemical luminescence, 10 min; inhibition, % at 10 µM; 1.5% of 200,000 active;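 active = inhibition above about 50% when tested at 10 µM, limit read from the data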
C8 TRAIL sens: caspase-8 TRAIL sensitization; 1% of 360,000 active; inhibition (viability loss, TRAIL sensitization), % at 10 µM; NB7+C8 cells + TRAIL, ATPlite viability luminescence; AID 624354;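 active = compounds causing at least 50% loss of cell viability in the single-dose screen, relative to plate controls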
PPC-1+TRAIL kill: compounds killing PPC-1 cancer cells with TRAIL present (potentiator screen, no TRAIL-free arm). PPC-1 cells + TRAIL, ATPLite viability luminescence. cell killing (% activity), % at 4 µM or 5 µM. 0.41% of 220,000 active. AID 1443;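 active = cell killing above 50% in the first pass at 4 µM, then a duplicate retest at 5 µM averaging 50% or more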;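 note: plate controls were cells with TRAIL plus DMSO for no effect and medium-only wells lacking cells for full effect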
The depositor's hits bear a star; x = no result shown.

SMILES	APP 5'UTR act	NF-kB expr up	FLuc stim CS	FLuc inh counter	C8 TRAIL sens	PPC-1+TRAIL kill
COc1cccc(-c2oc3c(c2-c2ccc(OC)nc2)C(O)CCC3)c1 (centres undefined)	x	x	x	x	-2.7	x
COc1ccc(/C=C2\SC(=O)N(CCNC(=O)C3CC4C=CC3C4)C2=O)cc1 (centres undefined)	202.5*	9.48*	0.8	20.5	12.5	-4.5
CC(/C=N/N1CCN(c2ccccc2)CC1)=C\c1ccco1	79.9	3.64*	0.8	16.9	4.7	22.4
COc1ccc(C(C)(O)c2nc(-c3ccccc3OC)cs2)cc1 (centres undefined)	x	x	x	x	15.7	x
COc1cc(SC)ccc1C(=O)Nc1ccon1	48.4	2.09	0.7	30.6	11.2	20.8
CCOC(=O)[C@]12CCCC=C1N(CCC1=CCCCC1)C(=O)[C@H](CC(=O)NCC1CCCCC1)C2	x	x	x	x	-11.5	x
O=[N+]([O-])c1ccc(Cc2nnc(-c3ccccc3Cl)o2)cc1	165.8*	3.59*	1	0.0	11.4	-0.8
O=C1NN(c2ccccc2)C(=O)C1=Cc1ccccc1O	x	x	x	x	-6.9	x
O=C(NC1CCCC1)C1c2ccccc2OCC(=O)N1CCc1ccccc1 (centres undefined)	x	x	x	x	-21.4	x
CCCCNC(=O)c1nc(C2CCN(S(=O)(=O)c3ccc(C(F)(F)F)cc3)CC2)oc1-c1ccccc1	x	x	x	x	4.0	x
CCc1nc2ccc(C(=O)Nc3cc(-c4ccccc4)ccc3OC)cn2c1N(CCN(C)C)CC1CC1	x	x	x	x	24.3	x
COc1ccc(C(=O)Nc2nc3ccccc3s2)c(OC)c1	x	x	x	x	91.8*	x
CN(C)/C=N/c1cnc(C(=O)c2ccc(Cl)cc2)n1C	19.2	3.84*	0.8	15.2	-3.2	6.0
O=C(N1CCOCC1)C12OC3CC(CC(C3)O1)O2	x	x	x	x	7.7	x
O=C1NC[C@H](CCCCN2C[C@H](Cc3ccc(O)cc3)N(CCc3ccccc3)C(=O)C2=O)N(CC2CCCCC2)C1=O	x	x	x	x	-9.6	x
Cc1cccc(-c2nsc(SCC(=O)N3CCCC3)n2)c1	86.6	3.91*	0.7	30.3	16.0	15.6
CCc1ccccc1NC(=O)CCC(=O)N1CCN(C(C)=O)CC1	x	x	x	x	-1.1	x
CCCn1c(/C=N/Nc2nc3ccccc3[nH]2)nc2ccccc21	-73.8	1.4	0.9	9.9	26.4	-2.0
O=C(c1ccc(CSc2nc3ccncc3[nH]2)cc1)N1CCCCC1	6.7	1.11	0.3	67.8*	43.7	35.6
CO[C@@H]1CN(C)C(=O)c2ccc(NS(=O)(=O)c3c(C)noc3C)cc2OC[C@@H](C)NC[C@@H]1C	x	x	x	x	-14.3	x
CCOc1ccc(OCC(=O)N(CCC2=CCCCC2)c2c(N)n(Cc3ccccc3)c(=O)[nH]c2=O)cc1	x	x	x	x	56.1*	x
N/C(=N\OC(=O)c1cccs1)c1cccc([N+](=O)[O-])c1	51.0	2.02	0.1	86.7*	2.0	2.6
O=C(NCc1ccccc1)C(c1ccccc1)n1c(C2CC2)nc2ccccc21 (centres undefined)	x	x	x	x	20.6	x
Cc1c(N(C)C)nc2ccccc2c1N	10.6	2.02	1	-3.0	0.3	-7.2
O=C(Nc1ccc2c(c1)OCO2)C(=O)c1c[nH]c2ccccc12	x	x	x	x	49.4	x
SMILES	APP 5'UTR act	NF-kB expr up	FLuc stim CS	FLuc inh counter	C8 TRAIL sens	PPC-1+TRAIL kill
CCOC(=O)c1ccc(OCC(=O)c2ccc(O)cc2O)cc1	3.0	1.72	0.4	59.2*	42.9	32.2
Cc1cc(O)c(C(=O)/C=C/c2ccc(Cl)cc2)c(=O)o1	x	x	x	x	69.5*	x
COc1ccc2cc3c(N)c(C(=O)N4CCCC4)sc3nc2c1	120.5	1.32	0.8	16.0	x	12.0
COCCOC(=O)N1CCCCC1c1cc(C(=O)Nc2cccc3c2CCCC3)no1 (centres undefined)	x	x	x	x	-9.8	x
CCn1c(C)nc2cc(NC(=O)Nc3cccc(C(C)=O)c3)ccc21	x	x	x	x	55.7*	x
COCCNC(=O)C1(C)CCCN(CCOc2ccc(Cl)cc2)C1 (centres undefined)	x	x	x	x	-10.7	x
COCCNc1nc(Nc2ccc(C(=O)OC)cc2)c2sccc2n1	x	x	x	x	-5.5	x
O=C(C[C@@H]1C=C[C@@H](NC(=O)c2cccnc2)[C@@H](CO)O1)NCc1ccncn1	x	x	x	x	-5.7	x
O=C1NC(c2ccc(Br)cc2)=N/C1=C/c1ccco1	140.1*	0.9	0.5	47.5	-6.3	2.6
Cc1nc(-c2ccc(NC(=O)Cc3ccccc3)cc2)cs1	x	x	x	x	24.6	x
Cc1ccccc1-c1nc(-c2cccnc2)no1	76.1	3.67*	0.8	21.4	9.8	14.6
Cc1cc(=O)oc2cc(OCCCC[n+]3ccccc3)ccc12	x	x	x	x	-2.3	7.0
C=CCNc1ncnc2c1[nH]c1ccc(C)cc12	179.3*	4.46*	0.6	40.8	17.4	18.6
Clc1ccccc1-c1nc(-c2cccnc2)no1	110.7	1.41	0.3	73.5*	34.4	23.5
Cc1ccc(NC2=C/C(=N/S(=O)(=O)c3cccs3)c3ccccc3C2=O)cc1C	40.5	0.9	0.9	7.3	25.9	11.7
COc1cc2c(cc1OC)-c1nnc(C)n1C(C)(C)C2	12.2	1.07	1	-3.7	-10.8	66.2*
O=C(Nc1ccc(-c2nc3ccccc3[nH]2)cc1)c1ccco1	169.2*	2.58	0.4	57.7*	40.4	33.4
Cc1ccc2sc(-c3ccc(NC(=O)c4cc(-n5cnnc5)ccc4Cl)cc3)nc2c1	156.0*	1.05	0.8	23.2	31.4	-1.3
Cc1cccnc1NC(=S)NC(=O)c1cccs1	198.5*	5.05*	0.3	70.6*	69.1*	29.3
O=C(O)Cc1ccc(NC(=O)c2ccc(NC(=O)c3ccco3)cc2)cc1	-2.4	1.29	1	0.1	4.2	-3.6
Cc1c(C(=O)OCCOc2ccccc2)[nH]c2c1C(=O)CCC2	86.9	3.53*	0.8	15.7	21.3	6.8
CCN1C(=O)[C@H]2[C@@H](c3ccc(OC)cc3)N[C@]3(CCCN(Cc4ccc(C)cc4)C3=O)[C@H]2C1=O	x	x	x	x	-3.2	x
CCCCNC(=O)C1(C)CCC(=O)N1C1CCN(Cc2ccccc2)CC1 (centres undefined)	x	x	x	x	-14.2	x
Fc1ccccc1SCc1nnc(-c2ccccc2Br)o1	161.1*	7.24*	0.6	43.3	8.1	-18.0
N#Cc1cccnc1N1CCN(C(=O)c2cccc3c2C(=O)c2ccc(Cl)cc2S3(=O)=O)CC1	x	x	x	x	77.6*	x
O=C(Nc1ccc(Cc2ccncc2)cc1)c1ccc(Cl)c([N+](=O)[O-])c1	-9.6	0.92	0.2	76.5*	16.2	4.4
O=C(c1ccc(Cl)cc1Cl)N1CCc2ccccc21	x	x	x	x	3.1	x
